# Key:
# Format in all cases: functional
# [1] = system: Brassica rapa subsp. oleifera; assay: Herbicidal activity against Brassica rapa subsp. oleifera assessed as inhibition of fresh weed plant weight at 1500 g/ha using post-emergence treatment protocol
# Outline: (§1)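 Test compounds made up as emulsions by dissolving in 100 µL N,N-dimethylformamide, then adding a little Tween 20 and water. For post-emergence, weed seedlings at one leaf and one stem were sprayed at the same rates as the pre-emergence test. Fresh weight was recorded 15 days after treatment and expressed as percent inhibition versus controls. All treatments were run in triplicate.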
# [2] = system: Brassica rapa subsp. oleifera; assay: Herbicidal activity against Brassica rapa subsp. oleifera assessed as inhibition of fresh weed plant weight at 375 g/ha using post-emergence treatment protocol; outline: as §1
# Digitaria sanguinalis [3] = assay: Herbicidal activity against Digitaria sanguinalis (hairy crabgrass) assessed as inhibition of fresh weed plant weight at 375 g/ha using post-emergence treatment protocol; outline: as §1
# Echinochloa crus-galli [4] = assay: Herbicidal activity against Echinochloa crus-galli (barnyard grass) assessed as inhibition of fresh weed plant weight at 45 g/ha using pre-emergence treatment protocol
# Digitaria sanguinalis [5] = assay: Herbicidal activity against Digitaria sanguinalis (hairy crabgrass) assessed as inhibition of fresh weed plant weight at 187.5 g/ha using pre-emergence treatment protocol
# Amaranthus retroflexus [6] = assay: Herbicidal activity against Amaranthus retroflexus assessed as inhibition of fresh weed plant weight at 187.5 g/ha using post-emergence treatment protocol; outline: as §1
# Digitaria sanguinalis [7] = assay: Herbicidal activity against Digitaria sanguinalis (hairy crabgrass) assessed as inhibition of fresh weed plant weight at 45 g/ha using pre-emergence treatment protocol
# Amaranthus retroflexus [8] = assay: Herbicidal activity against Amaranthus retroflexus assessed as inhibition of fresh weed plant weight at 22.5 g/ha using pre-emergence treatment protocol
# Amaranthus retroflexus [9] = assay: Herbicidal activity against Amaranthus retroflexus assessed as inhibition of fresh weed plant weight at 750 g/ha using post-emergence treatment protocol; outline: as §1
# [10] = system: Brassica rapa subsp. oleifera; assay: Herbicidal activity against Brassica rapa subsp. oleifera assessed as inhibition of fresh weed plant weight at 22.5 g/ha using pre-emergence treatment protocol
# [11] = system: Brassica rapa subsp. oleifera; assay: Herbicidal activity against Brassica rapa subsp. oleifera assessed as inhibition of fresh weed plant weight at 750 g/ha using pre-emergence treatment protocol
# Echinochloa crus-galli [12] = assay: Herbicidal activity against Echinochloa crus-galli (barnyard grass) assessed as inhibition of fresh weed plant weight at 22.5 g/ha using pre-emergence treatment protocol; outline: as §1
# Echinochloa crus-galli [13] = assay: Herbicidal activity against Echinochloa crus-galli (barnyard grass) assessed as inhibition of fresh weed plant weight at 187.5 g/ha using pre-emergence treatment protocol; outline: as §1
# Amaranthus retroflexus [14] = assay: Herbicidal activity against Amaranthus retroflexus assessed as inhibition of fresh weed plant weight at 375 g/ha using post-emergence treatment protocol; outline: as §1
# Digitaria sanguinalis [15] = assay: Herbicidal activity against Digitaria sanguinalis (hairy crabgrass) assessed as inhibition of fresh weed plant weight at 187.5 g/ha using post-emergence treatment protocol; outline: as §1
# Amaranthus retroflexus [16] = assay: Herbicidal activity against Amaranthus retroflexus assessed as inhibition of fresh weed plant weight at 1500 g/ha using post-emergence treatment protocol; outline: as §1
# Digitaria sanguinalis [17] = assay: Herbicidal activity against Digitaria sanguinalis (hairy crabgrass) assessed as inhibition of fresh weed plant weight at 93.75 g/ha using post-emergence treatment protocol; outline: as §1
# Digitaria sanguinalis [18] = assay: Herbicidal activity against Digitaria sanguinalis (hairy crabgrass) assessed as inhibition of fresh weed plant weight at 1500 g/ha using post-emergence treatment protocol; outline: as §1
# Amaranthus retroflexus [19] = assay: Herbicidal activity against Amaranthus retroflexus assessed as inhibition of fresh weed plant weight at 750 g/ha using pre-emergence treatment protocol; outline: as §1
# Echinochloa crus-galli [20] = assay: Herbicidal activity against Echinochloa crus-galli (barnyard grass) assessed as inhibition of fresh weed plant weight at 750 g/ha using pre-emergence treatment protocol
# Echinochloa crus-galli [21] = assay: Herbicidal activity against Echinochloa crus-galli (barnyard grass) assessed as inhibition of fresh weed plant weight at 375 g/ha using pre-emergence treatment protocol; outline: as §1
# Digitaria sanguinalis [22] = assay: Herbicidal activity against Digitaria sanguinalis (hairy crabgrass) assessed as inhibition of fresh weed plant weight at 375 g/ha using pre-emergence treatment protocol
# Amaranthus retroflexus [23] = assay: Herbicidal activity against Amaranthus retroflexus assessed as inhibition of fresh weed plant weight at 375 g/ha using pre-emergence treatment protocol
# [24] = system: Brassica rapa subsp. oleifera; assay: Herbicidal activity against Brassica rapa subsp. oleifera assessed as inhibition of fresh weed plant weight at 45 g/ha using pre-emergence treatment protocol
# [25] = system: Brassica rapa subsp. oleifera; assay: Herbicidal activity against Brassica rapa subsp. oleifera assessed as inhibition of fresh weed plant weight at 750 g/ha using post-emergence treatment protocol; outline: as §1
# [26] = system: Brassica rapa subsp. oleifera; assay: Herbicidal activity against Brassica rapa subsp. oleifera assessed as inhibition of fresh weed plant weight at 93.75 g/ha using post-emergence treatment protocol; outline: as §1
# [27] = system: Brassica rapa subsp. oleifera; assay: Herbicidal activity against Brassica rapa subsp. oleifera assessed as inhibition of fresh weed plant weight at 1500 g/ha using pre-emergence treatment protocol
# Amaranthus retroflexus [28] = assay: Herbicidal activity against Amaranthus retroflexus assessed as inhibition of fresh weed plant weight at 1500 g/ha using pre-emergence treatment protocol
# Digitaria sanguinalis [29] = assay: Herbicidal activity against Digitaria sanguinalis (hairy crabgrass) assessed as inhibition of fresh weed plant weight at 750 g/ha using post-emergence treatment protocol; outline: as §1
# [30] = system: Brassica rapa subsp. oleifera; assay: Herbicidal activity against Brassica rapa subsp. oleifera assessed as inhibition of fresh weed plant weight at 187.5 g/ha using pre-emergence treatment protocol
# Amaranthus retroflexus [31] = assay: Herbicidal activity against Amaranthus retroflexus assessed as inhibition of fresh weed plant weight at 187.5 g/ha using pre-emergence treatment protocol
# Echinochloa crus-galli [32] = assay: Herbicidal activity against Echinochloa crus-galli (barnyard grass) assessed as inhibition of fresh weed plant weight at 93.75 g/ha using pre-emergence treatment protocol
# Digitaria sanguinalis [33] = assay: Herbicidal activity against Digitaria sanguinalis (hairy crabgrass) assessed as inhibition of fresh weed plant weight at 93.75 g/ha using pre-emergence treatment protocol
# Echinochloa crus-galli [34] = assay: Herbicidal activity against Echinochloa crus-galli (barnyard grass) assessed as inhibition of fresh weed plant weight at 1500 g/ha using pre-emergence treatment protocol
# Digitaria sanguinalis [35] = assay: Herbicidal activity against Digitaria sanguinalis (hairy crabgrass) assessed as inhibition of fresh weed plant weight at 22.5 g/ha using pre-emergence treatment protocol
# Echinochloa crus-galli [36] = assay: Herbicidal activity against Echinochloa crus-galli (barnyard grass) assessed as inhibition of fresh weed plant weight at 93.75 g/ha using post-emergence treatment protocol; outline: as §1
# [37] = system: Brassica rapa subsp. oleifera; assay: Herbicidal activity against Brassica rapa subsp. oleifera assessed as inhibition of fresh weed plant weight at 93.75 g/ha using pre-emergence treatment protocol
# Echinochloa crus-galli [38] = assay: Herbicidal activity against Echinochloa crus-galli (barnyard grass) assessed as inhibition of fresh weed plant weight at 375 g/ha using post-emergence treatment protocol; outline: as §1
# Digitaria sanguinalis [39] = assay: Herbicidal activity against Digitaria sanguinalis (hairy crabgrass) assessed as inhibition of fresh weed plant weight at 1500 g/ha using pre-emergence treatment protocol
# Amaranthus retroflexus [40] = assay: Herbicidal activity against Amaranthus retroflexus assessed as inhibition of fresh weed plant weight at 45 g/ha using pre-emergence treatment protocol
# [41] = system: Brassica rapa subsp. oleifera; assay: Herbicidal activity against Brassica rapa subsp. oleifera assessed as inhibition of fresh weed plant weight at 187.5 g/ha using post-emergence treatment protocol; outline: as §1
# Echinochloa crus-galli [42] = assay: Herbicidal activity against Echinochloa crus-galli (barnyard grass) assessed as inhibition of fresh weed plant weight at 750 g/ha using post-emergence treatment protocol; outline: as §1
# Echinochloa crus-galli [43] = assay: Herbicidal activity against Echinochloa crus-galli (barnyard grass) assessed as inhibition of fresh weed plant weight at 1500 g/ha using post-emergence treatment protocol; outline: as §1
# Echinochloa crus-galli [44] = assay: Herbicidal activity against Echinochloa crus-galli (barnyard grass) assessed as inhibition of fresh weed plant weight at 187.5 g/ha using post-emergence treatment protocol; outline: as §1
# Amaranthus retroflexus [45] = assay: Herbicidal activity against Amaranthus retroflexus assessed as inhibition of fresh weed plant weight at 93.75 g/ha using post-emergence treatment protocol; outline: as §1
# Digitaria sanguinalis [46] = assay: Herbicidal activity against Digitaria sanguinalis (hairy crabgrass) assessed as inhibition of fresh weed plant weight at 750 g/ha using pre-emergence treatment protocol
# Amaranthus retroflexus [47] = assay: Herbicidal activity against Amaranthus retroflexus assessed as inhibition of fresh weed plant weight at 93.75 g/ha using pre-emergence treatment protocol
# [48] = system: Brassica rapa subsp. oleifera; assay: Herbicidal activity against Brassica rapa subsp. oleifera assessed as inhibition of fresh weed plant weight at 375 g/ha using pre-emergence treatment protocol
compound,measurement,setting,value
C=CCN1C(=O)COc2cc(F)c(-n3nnc4c(cnn4CC=C)c3=O)cc21,inhibition at 1500 g/ha,[1],100%
same,inhibition at 375 g/ha,[2],95.3%
same,inhibition at 375 g/ha,Digitaria sanguinalis [3],0%
same,inhibition at 45 g/ha,Echinochloa crus-galli [4],7.4%
same,inhibition at 187.5 g/ha,Digitaria sanguinalis [5],26.5%
same,inhibition at 187.5 g/ha,Amaranthus retroflexus [6],30.6%
same,inhibition at 45 g/ha,Digitaria sanguinalis [7],17.1%
same,inhibition at 22.5 g/ha,Amaranthus retroflexus [8],3.4%
same,inhibition at 750 g/ha,Amaranthus retroflexus [9],85.1%
same,inhibition at 22.5 g/ha,[10],12.7%
same,inhibition at 750 g/ha,[11],100%
same,inhibition at 22.5 g/ha,Echinochloa crus-galli [12],5.4%
same,inhibition at 187.5 g/ha,Echinochloa crus-galli [13],34.4%
same,inhibition at 375 g/ha,Amaranthus retroflexus [14],53.7%
same,inhibition at 187.5 g/ha,Digitaria sanguinalis [15],0%
same,inhibition at 1500 g/ha,Amaranthus retroflexus [16],100%
same,inhibition at 93.75 g/ha,Digitaria sanguinalis [17],0%
same,inhibition at 1500 g/ha,Digitaria sanguinalis [18],31.2%
same,inhibition at 750 g/ha,Amaranthus retroflexus [19],100%
same,inhibition at 750 g/ha,Echinochloa crus-galli [20],89.2%
same,inhibition at 375 g/ha,Echinochloa crus-galli [21],47.4%
same,inhibition at 375 g/ha,Digitaria sanguinalis [22],51%
same,inhibition at 375 g/ha,Amaranthus retroflexus [23],100%
same,inhibition at 45 g/ha,[24],40.7%
same,inhibition at 750 g/ha,[25],100%
same,inhibition at 93.75 g/ha,[26],19.6%
same,inhibition at 1500 g/ha,[27],100%
same,inhibition at 1500 g/ha,Amaranthus retroflexus [28],100%
same,inhibition at 750 g/ha,Digitaria sanguinalis [29],4.2%
same,inhibition at 187.5 g/ha,[30],93.3%
same,inhibition at 187.5 g/ha,Amaranthus retroflexus [31],100%
same,inhibition at 93.75 g/ha,Echinochloa crus-galli [32],10%
same,inhibition at 93.75 g/ha,Digitaria sanguinalis [33],20.4%
same,inhibition at 1500 g/ha,Echinochloa crus-galli [34],96.5%
same,inhibition at 22.5 g/ha,Digitaria sanguinalis [35],4.9%
same,inhibition at 93.75 g/ha,Echinochloa crus-galli [36],0.2%
same,inhibition at 93.75 g/ha,[37],60.4%
same,inhibition at 375 g/ha,Echinochloa crus-galli [38],23.2%
same,inhibition at 1500 g/ha,Digitaria sanguinalis [39],92.3%
same,inhibition at 45 g/ha,Amaranthus retroflexus [40],82.8%
same,inhibition at 187.5 g/ha,[41],55.6%
same,inhibition at 750 g/ha,Echinochloa crus-galli [42],49.9%
same,inhibition at 1500 g/ha,Echinochloa crus-galli [43],89.3%
same,inhibition at 187.5 g/ha,Echinochloa crus-galli [44],14.2%
same,inhibition at 93.75 g/ha,Amaranthus retroflexus [45],19%
same,inhibition at 750 g/ha,Digitaria sanguinalis [46],67.4%
same,inhibition at 93.75 g/ha,Amaranthus retroflexus [47],100%
same,inhibition at 375 g/ha,[48],100%
